Test results taken from ChEMBL document CHEMBL4433221, “Novel Sustainable-by-Design HDAC Inhibitors for the Treatment of Alzheimer's Disease” (ACS Med Chem Lett, 2019).
Calls of active or inactive are those of the source. The calls are words filed in the database; no cut-off is given here.

Assays:
[1] = target: T1, Histone deacetylase 8 (Homo sapiens) (UniProt Q9BY41); assay: Inhibition of human recombinant HDAC8 using fluorogenic peptide p53 residues 379-382 (RHK(Ac)K(Ac)AMC) as residues at 10 uM by fluorescence method
T1 sequence (whole entry): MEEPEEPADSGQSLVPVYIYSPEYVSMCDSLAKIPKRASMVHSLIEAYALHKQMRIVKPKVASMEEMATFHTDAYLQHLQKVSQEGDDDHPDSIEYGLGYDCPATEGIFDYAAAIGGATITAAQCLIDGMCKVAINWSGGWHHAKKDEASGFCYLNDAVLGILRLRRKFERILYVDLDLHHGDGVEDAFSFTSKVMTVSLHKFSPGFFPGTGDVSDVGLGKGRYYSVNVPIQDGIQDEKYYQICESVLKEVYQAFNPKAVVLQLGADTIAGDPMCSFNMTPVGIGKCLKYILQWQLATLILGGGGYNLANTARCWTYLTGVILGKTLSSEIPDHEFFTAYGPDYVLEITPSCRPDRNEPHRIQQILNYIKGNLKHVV
Procedure, shortened: (§1)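 Selectivity profile across HDAC isoforms 1–11 at a single concentration of 10 μM, run in duplicate.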

Histone deacetylase 1 [2] = target: T2, Histone deacetylase 1 (Homo sapiens, UniProt Q13547); assay: Inhibition of human recombinant HDAC1 using ZMAL (Z-(Ac)Lys-AMC fluorogenic substrate incubated for 90 mins by fluorescence method
[3] = target: Histone deacetylase 9 (Homo sapiens) (UniProt Q9UKV0); assay: Inhibition of human recombinant HDAC9 using fluorogenic trifluoroacetyl lysine as substrate at 10 uM by fluorescence method; procedure, shortened: as §1
Histone deacetylase 1 [4] = target: T2, Histone deacetylase 1; assay: Inhibition of human recombinant HDAC1 using fluorogenic peptide p53 residues 379-382 (RHKK(Ac)AMC) as residues at 10 uM by fluorescence method; procedure, shortened: as §1
[5] = target: Histone deacetylase (Mus musculus) (UniProt Q8VH37+Q9Z2V6+Q9Z2V5+O09106+Q8C2B3+P70288+O88895+Q91WA3+Q99N13+Q6NZM9+Q6P3E7); details: at 5 to 25 µM
[6] = target: Histone deacetylase 4 (Homo sapiens) (UniProt P56524); assay: Inhibition of human recombinant HDAC4 using fluorogenic trifluoroacetyl lysine as substrate at 10 uM by fluorescence method; procedure, shortened: as §1
[7] = Permeability of the compound at pH 7.4 PBS buffer at 100 uM measured upto 6 hrs by PAMPA-BBB assay
[8] = target: T3, Protein deacetylase HDAC6 (Homo sapiens, UniProt Q9UBN7); assay: Inhibition of human recombinant HDAC6 using ZMAL (Z-(Ac)Lys-AMC fluorogenic substrate incubated for 90 mins by fluorescence method
T3 sequence (Q9UBN7 whole entry): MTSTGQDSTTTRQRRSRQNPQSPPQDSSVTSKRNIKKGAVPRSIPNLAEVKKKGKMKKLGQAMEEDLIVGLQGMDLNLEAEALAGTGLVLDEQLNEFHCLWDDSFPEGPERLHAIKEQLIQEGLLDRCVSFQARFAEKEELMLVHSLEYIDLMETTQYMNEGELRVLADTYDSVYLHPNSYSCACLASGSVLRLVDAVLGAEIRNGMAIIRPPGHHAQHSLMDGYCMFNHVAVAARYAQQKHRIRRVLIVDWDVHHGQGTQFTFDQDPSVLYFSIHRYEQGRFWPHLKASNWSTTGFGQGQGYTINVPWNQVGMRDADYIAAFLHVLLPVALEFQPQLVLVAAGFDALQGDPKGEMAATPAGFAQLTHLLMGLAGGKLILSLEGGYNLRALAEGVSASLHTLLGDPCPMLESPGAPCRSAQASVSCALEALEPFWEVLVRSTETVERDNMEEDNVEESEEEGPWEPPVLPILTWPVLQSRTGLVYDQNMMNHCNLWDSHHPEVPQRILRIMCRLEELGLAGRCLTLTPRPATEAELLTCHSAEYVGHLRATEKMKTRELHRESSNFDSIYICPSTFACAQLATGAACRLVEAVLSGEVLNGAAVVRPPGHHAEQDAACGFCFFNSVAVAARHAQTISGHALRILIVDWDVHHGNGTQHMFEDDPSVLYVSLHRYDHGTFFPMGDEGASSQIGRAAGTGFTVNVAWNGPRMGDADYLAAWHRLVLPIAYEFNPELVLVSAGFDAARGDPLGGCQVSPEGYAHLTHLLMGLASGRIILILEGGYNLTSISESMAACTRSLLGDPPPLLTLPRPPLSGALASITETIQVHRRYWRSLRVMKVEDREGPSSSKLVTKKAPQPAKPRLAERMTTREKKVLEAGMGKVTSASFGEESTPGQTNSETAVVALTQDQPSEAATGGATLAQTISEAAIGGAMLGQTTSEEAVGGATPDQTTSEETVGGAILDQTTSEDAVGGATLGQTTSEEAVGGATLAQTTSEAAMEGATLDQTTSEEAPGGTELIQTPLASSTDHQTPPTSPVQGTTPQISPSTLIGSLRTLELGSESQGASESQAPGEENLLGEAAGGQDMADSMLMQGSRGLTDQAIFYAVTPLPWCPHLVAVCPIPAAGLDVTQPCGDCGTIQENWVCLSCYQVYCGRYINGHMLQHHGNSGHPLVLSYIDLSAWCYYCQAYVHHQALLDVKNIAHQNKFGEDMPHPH

T2 sequence (Q13547 whole entry): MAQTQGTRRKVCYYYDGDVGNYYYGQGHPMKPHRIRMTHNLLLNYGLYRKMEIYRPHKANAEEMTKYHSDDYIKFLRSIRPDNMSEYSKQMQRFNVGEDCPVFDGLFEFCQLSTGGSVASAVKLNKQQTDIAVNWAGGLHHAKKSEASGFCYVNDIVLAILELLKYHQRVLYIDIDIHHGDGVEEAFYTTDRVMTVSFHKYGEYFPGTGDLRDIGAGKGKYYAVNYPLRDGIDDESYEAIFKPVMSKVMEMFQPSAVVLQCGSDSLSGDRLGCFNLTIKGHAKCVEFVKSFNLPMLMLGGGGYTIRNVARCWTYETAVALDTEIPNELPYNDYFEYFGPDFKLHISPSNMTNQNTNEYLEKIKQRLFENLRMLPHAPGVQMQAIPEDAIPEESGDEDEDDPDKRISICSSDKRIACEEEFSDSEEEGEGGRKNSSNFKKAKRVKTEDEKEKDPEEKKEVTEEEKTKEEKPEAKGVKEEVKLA
Chain of Histone deacetylase 9 (Homo sapiens) (Q9UKV0 whole entry, the tested form may be a part): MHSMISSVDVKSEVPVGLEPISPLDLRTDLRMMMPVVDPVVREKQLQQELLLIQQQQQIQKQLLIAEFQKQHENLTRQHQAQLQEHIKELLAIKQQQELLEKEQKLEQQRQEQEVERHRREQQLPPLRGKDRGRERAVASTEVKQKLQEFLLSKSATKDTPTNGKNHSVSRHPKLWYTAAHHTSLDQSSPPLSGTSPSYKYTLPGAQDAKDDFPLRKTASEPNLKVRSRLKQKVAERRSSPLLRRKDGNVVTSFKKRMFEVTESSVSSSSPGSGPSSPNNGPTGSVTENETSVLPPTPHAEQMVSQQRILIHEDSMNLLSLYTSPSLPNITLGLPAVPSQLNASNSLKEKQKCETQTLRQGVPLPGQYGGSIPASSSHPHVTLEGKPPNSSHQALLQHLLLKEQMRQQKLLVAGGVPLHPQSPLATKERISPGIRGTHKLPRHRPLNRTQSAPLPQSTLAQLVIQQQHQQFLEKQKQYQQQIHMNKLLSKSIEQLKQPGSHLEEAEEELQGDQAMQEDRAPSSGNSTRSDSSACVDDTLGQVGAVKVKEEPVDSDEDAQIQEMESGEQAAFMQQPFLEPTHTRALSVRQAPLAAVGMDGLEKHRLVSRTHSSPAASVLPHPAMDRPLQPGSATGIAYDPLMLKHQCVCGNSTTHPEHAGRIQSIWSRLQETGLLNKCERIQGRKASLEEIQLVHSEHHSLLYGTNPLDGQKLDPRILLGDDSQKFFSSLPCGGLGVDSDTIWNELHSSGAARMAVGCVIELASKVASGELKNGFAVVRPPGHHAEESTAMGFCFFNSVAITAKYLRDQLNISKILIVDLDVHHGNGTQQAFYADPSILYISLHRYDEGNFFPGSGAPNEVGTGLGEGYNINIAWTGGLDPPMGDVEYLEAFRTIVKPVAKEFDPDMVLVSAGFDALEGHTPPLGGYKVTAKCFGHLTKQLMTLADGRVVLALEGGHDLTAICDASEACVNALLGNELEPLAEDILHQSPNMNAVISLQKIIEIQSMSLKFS
Chain of Histone deacetylase 4 (Homo sapiens) (P56524 whole entry): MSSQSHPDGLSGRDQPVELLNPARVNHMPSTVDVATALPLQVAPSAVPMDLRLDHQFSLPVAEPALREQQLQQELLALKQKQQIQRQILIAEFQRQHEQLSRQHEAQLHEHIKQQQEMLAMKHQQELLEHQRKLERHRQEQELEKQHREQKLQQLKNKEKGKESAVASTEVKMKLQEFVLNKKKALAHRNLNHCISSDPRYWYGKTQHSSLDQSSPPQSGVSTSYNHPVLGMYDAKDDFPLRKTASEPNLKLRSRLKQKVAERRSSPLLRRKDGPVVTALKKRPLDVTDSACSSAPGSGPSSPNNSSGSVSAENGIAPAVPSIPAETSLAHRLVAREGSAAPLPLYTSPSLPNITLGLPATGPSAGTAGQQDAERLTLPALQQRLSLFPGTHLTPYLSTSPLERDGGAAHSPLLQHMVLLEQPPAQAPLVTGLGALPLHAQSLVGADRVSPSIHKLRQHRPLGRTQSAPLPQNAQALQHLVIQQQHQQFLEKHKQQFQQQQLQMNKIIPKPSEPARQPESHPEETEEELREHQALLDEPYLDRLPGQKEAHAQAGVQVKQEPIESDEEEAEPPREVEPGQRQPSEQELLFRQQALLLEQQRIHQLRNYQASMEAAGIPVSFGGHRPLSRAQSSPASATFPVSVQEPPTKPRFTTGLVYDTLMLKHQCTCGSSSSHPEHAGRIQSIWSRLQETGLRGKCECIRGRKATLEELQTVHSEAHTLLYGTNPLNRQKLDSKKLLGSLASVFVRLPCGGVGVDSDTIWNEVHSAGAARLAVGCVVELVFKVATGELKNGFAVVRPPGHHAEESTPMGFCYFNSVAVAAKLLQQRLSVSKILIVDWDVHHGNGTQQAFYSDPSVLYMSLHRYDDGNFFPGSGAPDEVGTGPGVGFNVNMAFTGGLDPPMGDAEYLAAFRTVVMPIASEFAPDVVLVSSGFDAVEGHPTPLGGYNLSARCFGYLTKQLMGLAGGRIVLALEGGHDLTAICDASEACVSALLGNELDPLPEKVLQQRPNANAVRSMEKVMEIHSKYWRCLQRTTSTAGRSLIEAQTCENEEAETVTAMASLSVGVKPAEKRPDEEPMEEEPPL

inhibition [1] | IC50 (Histone deacetylase 1 [2]) [nM] | inhibition [3] | inhibition (Histone deacetylase 1 [4]) | inhibition [5] | inhibition [6] | Papp at 6 h, 100 µM [7] [×10⁻⁶ cm/s] | IC50 [8] [nM] | SMILES
inactive | 775 | inactive | Active | Active | inactive | 10.2 | 215 | COC(=O)c1c(CCCCCCCC(=O)NO)cccc1OC
inactive | 316 | inactive | Active | Active | inactive | 13.4 | 190 | COc1cccc(CCCCCCCC(=O)NO)c1
